Source: PubChem BioAssay
Rows were chosen to be rich in hits. Some 2.3% of all compounds tested hit in one or more screens of this group.
TRPC4 agonist: activators of mouse TRPC4 channel; Q9QUQ5; HEK293 TRPC4beta/mu-opioid, Fluo4 calcium fluorescence; stronger effect = higher value; B-score at 10 µM; 310,000 compounds, 0.49% hits; AID 2237;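 active = B-score above 5 SD of library B-scores, and initial fluorescence ratio not above library mean plus 5 SD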;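 note: positive B-score marks a calcium rise read as TRPC4 activation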
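system = HEK293 cells stably co-expressing mouse TRPC4beta and mu-opioid receptor | schedule = Fluo4 dye loading 45 min at room temperature, 110 s recording | measure = B-scored integrated calcium fluorescence ratio | signal = Fluo4 calcium-sensitive dye fluorescence, kinetic, 1 Hz baseline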
TRPC4 block: blocks the mouse TRPC4 cation channel; B-score at 10 µM; Q9QUQ5; HEK293 TRPC4beta/mu-opioid, DAMGO-evoked Fluo4 calcium flux; stronger effect = lower value; 300,000 compounds, 0.39% hits;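 active = B-score over 3 SD under the library average, no early fluorescence shift, positive overall ratio signal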
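Assay system: TRPC4beta/mu-opioid receptor HEK293 cell line; compound dosing: single concentration per test compound; detection: Fluo4 Ca2+ flux fluorescence; evaluation: per-well B score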
TRPC6 activator: activates the mouse TRPC6 cation channel; Q61143; HEK293-TRPC6 membrane potential dye fluorescence; stronger effect = higher value; B-score at 10 µM; 310,000 compounds, 0.13% hits; AID 2550;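 active = B-score of the integrated fluorescence ratio above library mean plus 3 SD, and starting fluorescence ratio within library mean plus 5 SD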;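 note: higher score means more depolarization so channel activation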
TRPC6 inh: inhibitors of mouse TRPC6 channel; Q61143; HEK293-TRPC6, membrane potential dye, ACh-evoked depolarization; stronger effect = lower value; B-score at 10 µM; 310,000 compounds, 1.1% hits; AID 2553;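 active = B-score under library mean minus 3 SD, initial fluorescence not abnormally high, positive integrated signal ratio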;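 note: B-score derived from integrated fluorescence ratio over the kinetic read; more negative B-score means stronger inhibition of depolarization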
TRPC4 PAM: allosteric potentiators of mouse TRPC4 channel. Q9QUQ5. HEK293 TRPC4beta/mu-opioid, DAMGO EC20, Fluo-4 Ca2+ flux; stronger effect = higher value. AID 2227. B-score at 10 µM. 310,000 compounds, 0.42% hits;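 active = B-score of calcium response area above 5 SD of library B-scores, with initial fluorescence ratio within 5 SD of library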;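 note: B-score of integrated fluorescence ratio over time as area under calcium response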
* hit, by the source's call; i = inactive.

SMILES | TRPC4 agonist | TRPC4 block | TRPC6 activator | TRPC6 inh | TRPC4 PAM
O=C(N/N=C/c1ccc2c(c1)OCO2)c1ccc2ccccc2n1 | i | i | i | i | i
O=C(CCN1c2ccccc2Sc2ccccc21)OCc1nnc(-c2ccccc2)o1 | i | i | i | i | 12*
Cc1onc(-c2c(Cl)cccc2Cl)c1C(=O)ONC(=O)c1cc(C(F)(F)F)cc(C(F)(F)F)c1 | i | i | i | i | i
Cc1cc(NC(=O)CCC(=O)N(Cc2ccco2)C2(C(=O)NC3CCCC3)CCC(C)CC2)no1 (stereo not drawn) | i | i | i | i | i
O=C(Nc1cccc([N+](=O)[O-])c1)c1ccc(N2CCCC2=O)cc1 | i | i | i | i | i
CN(C)c1ccc(CNC(=O)CCS(=O)(=O)c2ccc3c(c2)oc(=O)n3C)cc1 | i | i | i | i | i
CCCS(=O)(=O)c1c(S(=O)(=O)CCC)c2cnccn2c1C(=O)c1ccc(Cl)cc1 | i | i | i | i | 12*
CN(C)CCCNc1oc(-c2ccccc2)nc1C#N | i | i | i | i | i
OC(COc1ccc2ccccc2c1)Cn1ccnc1 (stereo not drawn) | i | i | i | i | 11*
CC(C)CCN(C(=O)CCCSc1nc2ccccc2[nH]1)c1c(N)n(Cc2ccccc2)c(=O)[nH]c1=O | i | i | i | i | i
CCCn1c(NC(=O)c2cccc(S(=O)(=O)N3CCCC3)c2)nc2ccccc21 | i | -6* | i | i | 43*
CCN(CC1COc2ccccc2O1)C(=S)NCCCN(C)C (stereo not drawn) | i | i | i | i | 12*
COc1ccc(O)c(C(=O)c2cnc3c(c2)c(=O)[nH]c(=O)n3C)c1 | i | -6* | i | i | i
O=C(COC(=O)Cn1cnc2ccccc2c1=O)Nc1ccccc1Sc1ccc(Cl)cc1 | i | -5* | i | i | i
CNCC(C)COc1ccccc1OCc1ccccc1 (stereo not drawn) | i | -6* | i | i | i
Cc1ccc(NC(=S)NC2CC3CCC(C2)N3Cc2ccco2)c(C)c1 (stereo not drawn) | 116* | i | i | i | i
CN(C)C(CNc1ccc(C(F)(F)F)cn1)c1ccccc1 (stereo not drawn) | 97* | i | i | i | i
OCCNc1nc(NCc2ccccc2)c2ccccc2n1 | i | -6* | i | i | i
O=C(COC(=O)c1cc2c(s1)CCCCC2)NC1CCS(=O)(=O)C1 (stereo not drawn) | i | i | i | i | 88*
O=C(O)C1C2C=CC(C2)C1C(=O)Nc1ccc(Cl)c(Cl)c1 (stereo not drawn) | i | i | i | i | i
COc1ccc(CCNC(=O)C2CC=CCC2C(=O)O)cc1 (stereo not drawn) | i | i | i | i | 12*
O/N=C/c1ccccc1Oc1ccc(Cl)cc1 | i | -6* | i | i | i
Cc1ccc(NC(=O)c2cc3c(=O)oc4ccc(C)cc4c3s2)nc1 | i | i | i | i | i
Cc1ccc(-c2cc(C(=O)NCCCN3CCOCC3)c3ccccc3n2)cc1C | i | i | i | i | i
Cc1cccc(OCC(=O)Nc2ccccc2N2CCN(C)CC2)c1 | i | i | i | i | i
COc1ccccc1/C=C/CN1CCCC(CCC(=O)NCc2ccc(F)c(F)c2)C1 (stereo not drawn) | 118* | i | i | i | i
OCC1(CC2CCCCO2)CCN(Cc2nc3ccccc3[nH]2)CC1 (stereo not drawn) | 110* | -8* | i | i | i
Cc1cc(=O)oc2c(C)c(OCC(=O)N3CCN(c4cccc(Cl)c4)CC3)ccc12 | i | i | i | i | i
CCN(CC)S(=O)(=O)c1ccc(N2CCCC2)c(NC(=O)C2=COCCO2)c1 | i | i | i | i | i
COc1ccc(-c2noc(N3CCC(C(=O)NCCCN4CCCC(C)C4)CC3)n2)cc1 (stereo not drawn) | i | i | i | i | 10*
